According to ChEMBL document CHEMBL4706639, “Discovery of Novel Azetidine Amides as Potent Small-Molecule STAT3 Inhibitors” (J Med Chem, 2021):
≈ marks a conversion by molar mass, not a printed value. Blank lines part the entries; values can stand above or below the compound they belong to. Calls of active or inactive are those of the source. The calls are words filed in the database; no cut-off is given here.

Columns and labels:
MDA-MB-231 [1] = assay: Antiproliferative activity against human MDA-MB-231 cells assessed as reduction in cell viability incubated for 72 hrs by CyQuant assay; format: functional, cell-based; conditions: MDA-MB-231, 72 h
MDA-MB-468 = assay: Antiproliferative activity against human MDA-MB-468 cells harbouring STAT3 assessed as reduction in cell viability incubated for 72 hrs by CyQuant assay; format: functional, cell-based; conditions: MDA-MB-468, 72 h
MCF7 [2] = assay: Antiproliferative activity against human MCF7 cells assessed as reduction in cell viability incubated for 72 hrs by CyQuant assay; format: functional, cell-based; conditions: MCF7, 72 h
MCF-10A = assay: Cytotoxicity against human MCF-10A cells assessed as reduction in cell viability incubated for 72 hrs by CyQuant assay; format: cell-based
MCF7 [3] = assay: Antiproliferative activity against human MCF7 cells assessed as reduction in cell viability at 2 uM incubated for 24 hrs by Trypan blue exclusion dye based phase contrast microscopic analysis; format: functional
Summary of the method: (§1)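 Cells in 6-well culture, untreated or treated once with 2 μM compound. Harvested every 24 h (up to 96 h) and counted as viable cells by trypan blue exclusion under phase-contrast microscopy. Counts plotted against duration of treatment.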

MDA-MB-231 [4] = assay: Antiproliferative activity against human MDA-MB-231 cells assessed as reduction in cell viability at 2 uM incubated for 24 hrs by Trypan blue exclusion dye based phase contrast microscopic analysis; format: functional; summary of the method: as §1
[5] = biological target: Signal transducer and activator of transcription 3 (Homo sapiens) (UniProt P40763); assay: Binding affinity to STAT3 (unknown origin) assessed as change in enthalpy by isothermal titration calorimetry
Chain of Signal transducer and activator of transcription 3 (Homo sapiens) (P40763 whole entry): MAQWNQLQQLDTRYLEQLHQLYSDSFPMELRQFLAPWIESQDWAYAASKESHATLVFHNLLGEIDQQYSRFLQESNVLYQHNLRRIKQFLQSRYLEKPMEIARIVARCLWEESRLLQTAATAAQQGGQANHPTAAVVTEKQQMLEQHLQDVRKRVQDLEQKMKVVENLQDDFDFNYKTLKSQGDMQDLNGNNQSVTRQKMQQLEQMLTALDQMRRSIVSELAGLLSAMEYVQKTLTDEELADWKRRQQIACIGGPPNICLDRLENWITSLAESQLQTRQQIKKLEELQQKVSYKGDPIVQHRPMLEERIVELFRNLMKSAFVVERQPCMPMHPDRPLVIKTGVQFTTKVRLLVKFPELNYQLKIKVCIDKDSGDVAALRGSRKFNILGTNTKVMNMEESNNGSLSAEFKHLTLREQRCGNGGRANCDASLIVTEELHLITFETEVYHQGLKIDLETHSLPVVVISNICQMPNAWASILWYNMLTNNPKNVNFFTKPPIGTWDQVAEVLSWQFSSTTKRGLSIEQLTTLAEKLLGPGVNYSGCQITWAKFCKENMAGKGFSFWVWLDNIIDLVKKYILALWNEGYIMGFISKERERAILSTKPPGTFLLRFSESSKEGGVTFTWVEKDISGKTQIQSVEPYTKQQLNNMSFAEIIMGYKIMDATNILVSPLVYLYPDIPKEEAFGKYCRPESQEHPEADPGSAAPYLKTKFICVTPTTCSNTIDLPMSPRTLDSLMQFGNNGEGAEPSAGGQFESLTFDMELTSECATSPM

[6] = biological target: Signal transducer and activator of transcription 3 (Homo sapiens) (UniProt P40763); assay: Binding affinity to STAT3 (unknown origin) assessed as change in entropy by isothermal titration calorimetry
[7] = biological target: Signal transducer and activator of transcription 3 (Homo sapiens) (UniProt P40763); assay: Inhibition of oligonucleotide [32P]-labelled 5'-AGCITCATTTCCCGTAAATCCCTA hSIE probe binding to STAT3 in human MDA-MB-468 cell nuclear extract at 5 uM by EMSA analysis; conditions: time upper […], TDE = time-dependent effect
[8] = biological target: Signal transducer and activator of transcription 3 (Homo sapiens) (UniProt P40763); assay: Inhibition of STAT3 phosphorylation at Y705 residues in human MDA-MB-468 whole cell lysate at 3 uM at 24 hrs by immunoblotting analysis; format: subcellular
Summary of the method: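 MDA-MB-468 cells (DMEM, 10% heat-inactivated FBS) treated with 3 μM compound for 3–24 h or 0.05% DMSO; equal-protein whole-cell RIPA lysates run on SDS-PAGE and immunoblotted for pY705STAT3, total STAT3 and tubulin. Representative of two to three independent determinations.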

MDA-MB-231 [9] = assay: Anticlonogenic activity against human MDA-MB-231 cells assessed as inhibition of colony formation at 0.5 to 1 uM incubated for 4 hrs by crystal violet staining based assay; format: functional, cell-based; conditions: dose 0.5-1 µM
Summary of the method: (§2)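 MDA-MB-231 cells seeded as single-cell cultures (250 cells per well), treated once the next day with compound at 0–1 μM and grown until large colonies were visible. Colonies stained with crystal violet for 4 h and photographed. Three independent determinations.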

[10] = Inhibition of oligonucleotide [32P]-labelled 5'-AGATTTCTAGGAATTCAA probe binding to STAT5 homodimer in mouse NIH3T3 nuclear extract preincubated for 30 mins followed by MGFe probe addition by EMSA analysis
[11] = biological target: Signal transducer and activator of transcription 3 (Homo sapiens) (UniProt P40763); assay: Inhibition of STAT3 in human MDA-MB-231 cells assessed as effect on EGFR expression at 1 to 3 uM incubated for 3 to 24 hrs by immunoblotting analysis; format: cell-based; conditions: dose 1-3 µM, time lower 3.0 hrs, time upper […]
Summary of the method: (§3)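 MDA-MB-231 cells treated with 1 or 3 μM compound. Whole-cell lysates prepared in RIPA buffer and immunoblotted for EGFR, JAK2, Src, AKT and ERK1/2.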

[12] = biological target: Signal transducer and activator of transcription 3 (Homo sapiens) (UniProt P40763); assay: Inhibition of STAT3 in human MDA-MB-231 cells assessed as effect on JAK2 expression at 1 to 3 uM incubated for 3 to 24 hrs by immunoblotting analysis; format: cell-based; conditions: dose 1-3 µM, time lower 3.0 hrs, time upper […]; summary of the method: as §3
[13] = biological target: Signal transducer and activator of transcription 3 (Homo sapiens) (UniProt P40763); assay: Inhibition of STAT3 in human MDA-MB-231 cells assessed as effect on Src expression at 1 to 3 uM incubated for 3 to 24 hrs by immunoblotting analysis; format: cell-based; conditions: dose 1-3 µM, time lower 3.0 hrs, time upper […]; summary of the method: as §3
[14] = biological target: Signal transducer and activator of transcription 3 (Homo sapiens) (UniProt P40763); assay: Inhibition of STAT3 in human MDA-MB-231 cells assessed as effect on Akt expression at 1 to 3 uM incubated for 3 to 24 hrs by immunoblotting analysis; format: cell-based; conditions: dose 1-3 µM, time lower 3.0 hrs, time upper […]; summary of the method: as §3
[15] = biological target: Signal transducer and activator of transcription 3 (Homo sapiens) (UniProt P40763); assay: Inhibition of STAT3 in human MDA-MB-231 cells assessed as effect on Erk1/2 expression at 1 to 3 uM incubated for 3 to 24 hrs by immunoblotting analysis; format: cell-based; conditions: dose 1-3 µM, time lower 3.0 hrs, time upper […]; summary of the method: as §3
MDA-MB-231 [16] = assay: Anticlonogenic activity against human MDA-MB-231 cells assessed as inhibition of colony formation at 0.5 uM incubated for 4 hrs by crystal violet staining based assay; format: functional, cell-based; summary of the method: as §2
[17] = biological target: Signal transducer and activator of transcription 3 (Homo sapiens) (UniProt P40763); assay: Inhibition of STAT3 in human MDA-MB-231 cells assessed as inhibition of c-myc expression at 1 to 3 uM incubated for 3 to 24 hrs by immunoblotting analysis; format: cell-based; conditions: dose 1-3 µM, time lower 3.0 hrs, time upper […]
Summary of the method: (§4)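 MDA-MB-231 cells treated with 1 or 3 μM compound for 3–24 h. Equal-protein whole-cell lysates (RIPA) immunoblotted for c-Myc, Bcl-2, VEGF, survivin and tubulin. Control is 0.05% DMSO-treated cells. Two to three independent determinations.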

[18] = biological target: Signal transducer and activator of transcription 3 (Homo sapiens) (UniProt P40763); assay: Inhibition of STAT3 in human MDA-MB-231 cells assessed as inhibition of VEGF expression at 1 to 3 uM incubated for 3 to 24 hrs by immunoblotting analysis; format: cell-based; conditions: dose 1-3 µM, time lower 3.0 hrs, time upper […]; summary of the method: as §4
[19] = biological target: Signal transducer and activator of transcription 3 (Homo sapiens) (UniProt P40763); assay: Inhibition of STAT3 in human MDA-MB-231 cells assessed as inhibition of Bcl-2 expression at 1 to 3 uM incubated for 3 to 24 hrs by immunoblotting analysis; format: cell-based; conditions: dose 1-3 µM, time lower 3.0 hrs, time upper […]; summary of the method: as §4
[20] = biological target: Signal transducer and activator of transcription 3 (Homo sapiens) (UniProt P40763); assay: Inhibition of STAT3 in human MDA-MB-231 cells assessed as inhibition of survivin expression at 1 to 3 uM incubated for 3 to 24 hrs by immunoblotting analysis; format: cell-based; conditions: dose 1-3 µM, time lower 3.0 hrs, time upper […]; summary of the method: as §4
[21] = biological target: Signal transducer and activator of transcription 3 (Homo sapiens) (UniProt P40763); assay: Inhibition of STAT3 in human MDA-MB-231 cells assessed as induction of PARP cleavage at 1 to 3 uM incubated for 3 to 24 hrs by immunoblotting analysis; format: cell-based; conditions: dose 1-3 µM, time lower 3.0 hrs, time upper […]
Summary of the method: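 Equal-protein whole-cell lysates run on SDS-PAGE/Western and probed for full-length and cleaved PARP, pYSTAT3, STAT3 and tubulin. Control is 0.05% DMSO. Two independent determinations.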

[22] = Aqueous solubility of compound in simulated gastric fluid; format: physicochemical; conditions: simulated gi fluid
[23] = Aqueous solubility of compound in simulated intestinal fluid; format: physicochemical; conditions: simulated gi fluid
[24] = Drug metabolism of compound in human liver microsomes assessed as metabolite formation; format: ADME, Microsome
[25] = Drug metabolism of compound in human liver microsomes assessed as hydroxy-acid metabolite formation; format: ADME, Microsome
MDA-MB-231 [26] = assay: Antiproliferative activity against human MDA-MB-231 cells harbouring STAT3 assessed as reduction in cell viability at upto 10 uM incubated for 72 hrs by CyQuant assay; format: functional, cell-based; conditions: MDA-MB-231, 72 h
[27] = biological target: Signal transducer and activator of transcription 3 (Homo sapiens) (UniProt P40763); assay: Inhibition of oligonucleotide [32P]-labelled 5'-AGCITCATTTCCCGTAAATCCCTA hSIE probe binding to STAT3 in human MDA-MB-468 cell nuclear extract at 0.5 to 5 uM incubated for 3 hrs by EMSA analysis; conditions: dose 0.5-5 µM
[28] = biological target: Signal transducer and activator of transcription 3 (Homo sapiens) (UniProt P40763); assay: Inhibition of STAT3 phosphorylation at Y705 residues in human MDA-MB-468 whole cell lysate at 0.5 to 2 uM incubated for 2 hrs by immunoblotting analysis; format: subcellular; conditions: dose 0.5-2 µM

- EC50 (MDA-MB-231 [1]): 1700 nM
- EC50 (MDA-MB-468): 1900 nM
- EC50 (MCF7 [2]): 7 µM
- deltaH [5]: -20.8 kJ/mol
- -TdeltaS [6]: -13.6 kJ/mol
- inhibition [7]: Tde
- inhibition [8]: inactive
Structure (SMILES): O=C1NC(=O)c2cc(N(Cc3ccc(C4CCCCC4)cn3)C(=O)[C@H]3CCN3S(=O)(=O)c3c(F)c(F)c(F)c(F)c3F)ccc21
- EC50 (MCF-10A): 8.1 µM
- Activity (MCF7 [3]): inactive
- Activity (MDA-MB-231 [4]): Active
- inhibition (MDA-MB-231 [9]): Active

- EC50 (MDA-MB-231 [1]): > 10000 nM
- IC50 [10]: 17.5 µM
Structure (SMILES): O=C(O)c1ccc(N(Cc2ccc(C3CCCCC3)cc2)C(=O)[C@H]2CCN2S(=O)(=O)c2c(F)c(F)c(F)c(F)c2F)c(F)c1

- EC50 (MDA-MB-468): 1000 nM
- EC50 (MCF7 [2]): 4.6 µM
- -TdeltaS [6]: -11.9 kJ/mol
- inhibition [7]: Tde
- inhibition [11]: Active
- inhibition [12]: Active
- inhibition [13]: Active
- inhibition [14]: Active
- inhibition [15]: Active
- inhibition [17]: Active
- inhibition [18]: Active
- inhibition [19]: Active
- inhibition [21]: Active
- solubility [22]: 116 µg/mL (≈ 183 µM)
- solubility [23]: 200 µg/mL (≈ 315 µM)
- Drug metabolism [24]: Metabolite_Detected
- Drug metabolism [25]: Metabolite_Detected
Structure (SMILES): O=C1OCc2cc(N(Cc3ccc(C4CCCCC4)cn3)C(=O)[C@H]3CCN3S(=O)(=O)c3c(F)c(F)c(F)c(F)c3F)ccc21
- EC50 (MCF-10A): 4.6 µM
- inhibition (MDA-MB-231 [16]): Active
- inhibition [20]: Active

- EC50 (MCF7 [2]): 1.49 µM
- EC50 (MDA-MB-231 [26]): 1800 nM
- inhibition [27]: Active
- inhibition [28]: Active
Structure (SMILES): CC(=O)c1cc2c(o1)C(=O)c1ccccc1C2=O [NAPABUCASIN]
